pEC50, pIC50, pKi: −log10 of the molar value. Activity calls are given as the source filed them. The rule behind the calls is not given here.

Results on six molecules are retold here after ChEMBL document CHEMBL5104176 (J Med Chem, 2022).

One assay deals with D(2) dopamine receptor (Homo sapiens, UniProt P14416). In words: Displacement of [3H]N-methylspiperone from human D2L receptor expressed in HEK293T cell membrane incubated for 1 hr by MicroBeta scintillation counting method. The class given is cell membranes. Summed up:
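Membranes from stably transfected HEK293 cells (hD2L, hD3 or hD4.4), 20 μg (D2, D3) or 30 μg (D4) protein/well. Incubated 1 h at room temperature in EBSS binding buffer, pH 7.4, with 0.4 nM [3H]N-methylspiperone and 10 half-log dilutions in triplicate. 10 μM (+)-butaclamol defines nonspecific binding. GF filtration, scintillation counting.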
In general terms: Loss of bound radioactivity is the signal in a displacement assay; it reports binding, not function.

A short description of assay [1]: Selectivity ratio of Ki for displacement of [3H]N-methylspiperone from human D2L receptor expressed in HEK293T cell membrane to Ki for displacement of [3H]N-methylspiperone from human D4.4 receptor expressed in HEK293T cell membrane.
The next assay deals with D(3) dopamine receptor (Homo sapiens, UniProt P35462). In words: Displacement of [3H]N-methylspiperone from human D3R receptor expressed in HEK293T cell membrane incubated for 1 hr by MicroBeta scintillation counting method. It counts as cell membranes. Summed up: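 Membranes from stably transfected HEK293 cells (hD2L, hD3 or hD4.4), 20 μg (D2, D3) or 30 μg (D4) protein/well. Incubated 1 h at room temperature in EBSS binding buffer, pH 7.4, with 0.4 nM [3H]N-methylspiperone and 10 half-log dilutions in triplicate. 10 μM (+)-butaclamol defines nonspecific binding. GF filtration, scintillation counting. Ki by Cheng–Prusoff from ≥3 experiments; selectivity is the Ki ratio.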

Assay [2] has as its target T1, D(4) dopamine receptor (Homo sapiens, UniProt P21917).
T1 sequence (P21917 whole entry): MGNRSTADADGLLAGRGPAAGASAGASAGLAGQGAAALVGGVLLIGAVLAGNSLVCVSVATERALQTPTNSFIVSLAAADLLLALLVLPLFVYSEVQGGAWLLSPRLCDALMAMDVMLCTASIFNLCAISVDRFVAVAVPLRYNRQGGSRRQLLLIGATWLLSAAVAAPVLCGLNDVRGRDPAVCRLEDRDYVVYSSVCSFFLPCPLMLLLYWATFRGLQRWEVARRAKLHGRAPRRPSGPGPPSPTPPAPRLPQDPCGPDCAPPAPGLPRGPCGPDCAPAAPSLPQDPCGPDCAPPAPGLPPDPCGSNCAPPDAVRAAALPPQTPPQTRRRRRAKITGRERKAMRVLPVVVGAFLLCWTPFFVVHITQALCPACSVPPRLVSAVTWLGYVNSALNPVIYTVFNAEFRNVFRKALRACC
In words: Displacement of [3H]7-OH-DPAT from human D4.4 receptor expressed in HEK293T cell membrane incubated for 1.5 hrs by MicroBeta scintillation counting method. The class given is cell membranes. An outline of the steps: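 Fresh membranes from HEK293 cells stably expressing hD4.4 (about 50–60 μg protein/well) in 50 mM Tris, 10 mM MgCl2, 1 mM EDTA, pH 7.4. Radioligand was 3 nM final; incubation 1.5 h at room temperature. Nonspecific binding was set with 10 μM (+)-butaclamol; DMSO was 3% final. Ten half-log dilutions were run in triplicate, then filtered. Ki came from IC50 by Cheng–Prusoff, from at least three independent experiments.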

The nature of assay [3]: Selectivity ratio of Ki for displacement of [3H]N-methylspiperone from human D3R expressed in HEK293T cell membrane to Ki for displacement of [3H]N-methylspiperone from human D4.4 receptor expressed in HEK293T cell membrane.
The target in assay [4] is T1, D(4) dopamine receptor. In words: Displacement of [3H]N-methylspiperone from human D4.4 receptor expressed in HEK293T cell membrane incubated for 1 hr by MicroBeta scintillation counting method. The class given is cell membranes.
In assay [5] the target is T2, D(4) dopamine receptor (Homo sapiens) (UniProt P21917).
T2 sequence (whole entry): T1 sequence (P21917 whole entry)
In words: Agonist activity at D4R (unknown origin) expressed in human HEK293T cells assessed as Gi protein activation measured after 2.5 mins by BRET assay relative to control. It counts as functional, cell-based. Summed up:
(§1)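 Transiently transfected HEK293T cells (15 μg plasmid cDNA, polyethyleneimine, 6 h, assayed after 48 h). Gαi1 or GαoA fused to RLuc8 and Gγ2 to mVenus for G protein activation; D4 receptor fused to RLuc8 and β-arrestin to mVenus for recruitment. About 2×10^5 cells/well in PBS with 0.1% glucose and 200 μM Na bisulfite. Coelenterazine H 5 μM. Read 530/485 nm; RLuc8-only background subtracted.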
A general note: BRET reads energy transfer from a luciferase to a nearby fluorophore.

For assay [6], the target named is T1, D(4) dopamine receptor. In words: Antagonist activity at D4R (unknown origin) expressed in human HEK293T cells assessed as inhibition of dopamine-induced G0 protein activation pretreated for 10 mins followed by dopamine addition and measured after 2.5 mins by BRET assay. The class given is functional, cell-based.
Assay [7] relates to GSC#83. In words: Cytotoxicity against human GSC#83 cells assessed as reduction in cell viability at 10 uM incubated for 24 hrs by MTS assay. It counts as functional, cell-based. An outline of the steps:
(§2)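 Cells seeded at 5,000/well and grown to 80% confluence: T98 and U251 in EMEM with 10% serum; GSC#83 as spheres in serum-free DMEM/F12 with EGF and bFGF. Treated 24 h at 5–50 μM in DMSO, with a DMSO vehicle control. MTS reagent added and formazan absorbance read at 490 nm. n = 6; two-way ANOVA.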
In general terms: Tetrazolium assays rely on reduction of a dye to a coloured formazan, in cell work by metabolically active cells.

Assay [8] deals with T1, D(4) dopamine receptor. In words: Agonist activity at D4R (unknown origin) expressed in human HEK293T cells assessed as beta arrestin-2 recruitment measured after 2.5 mins by BRET assay. The class given is functional, cell-based. Summed up: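 HEK293T cells transiently co-transfected with D4 receptor–RLuc8 and β-arrestin–mVenus using PEI, then harvested after 48 h. Cells were resuspended in PBS with 0.1% glucose and 200 μM Na bisulfite, at about 2×10^5 cells/well. Coelenterazine H (5 μM) was added, and ligands 2 min later. Emission was read at 485 and 530 nm 2.5 min after ligand. Net BRET was taken after subtracting the RLuc8-alone background; dose–response curves were fitted.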

Assay [9] concerns T98G. In words: Cytotoxicity against human T98G cells assessed as reduction in cell viability at 5 to 50 uM incubated for 24 hrs by MTS assay. The class given is functional, cell-based. Conditions: dose 5-50 µM. An outline of the steps:
as §2

Assay [10] addresses T1, D(4) dopamine receptor. In words: Antagonist activity at D4R (unknown origin) expressed in human HEK293T cells assessed as inhibition of dopamine-induced Gi protein activation pretreated for 10 mins followed by dopamine addition and measured after 2.5 mins by BRET assay. It counts as functional, cell-based.
Assay [11] deals with T2, D(4) dopamine receptor (Homo sapiens). In words: Agonist activity at D4R (unknown origin) expressed in human HEK293T cells assessed as G0 protein activation measured after 2.5 mins by BRET assay relative to control. The class given is functional, cell-based. Summed up: as §1
Assay [12] concerns the target T1, D(4) dopamine receptor. In words: Antagonist activity at D4R (unknown origin) expressed in human HEK293T cells assessed as inhibition of dopamine-induced beta arrestin-2 recruitment pretreated for 10 mins followed by dopamine addition and measured after 2.5 mins by BRET assay. It counts as functional, cell-based.
Assay [13] relates to U-251. In words: Cytotoxicity against human U-251 cells assessed as reduction in cell viability at 5 to 50 uM incubated for 24 hrs by MTS assay. It counts as functional, cell-based. Conditions: dose 5-50 µM. An outline of the steps: as §2
The target of assay [14] is T2, D(4) dopamine receptor (Homo sapiens). In words: Agonist activity at D4R (unknown origin) expressed in human HEK293T cells assessed as beta arrestin-2 recruitment measured after 2.5 mins by BRET assay relative to control. It counts as functional, cell-based. An outline of the steps: as §1
Assay [15] concerns U-251. In words: Cytotoxicity against human U-251 cells assessed as reduction in cell viability at 10 uM incubated for 24 hrs by MTS assay. It counts as functional, cell-based. An outline of the steps:
as §2

Assay [16] has as its system T98G. In words: Cytotoxicity against human T98G cells assessed as reduction in cell viability at 10 uM incubated for 24 hrs by MTS assay. It counts as functional, cell-based. An outline of the steps: as §2
Assay [17] relates to GSC#83. In words: Cytotoxicity against human GSC#83 cells assessed as reduction in cell viability at 5 to 50 uM incubated for 24 hrs by MTS assay. The class given is functional, cell-based. The following applies: dose 5-50 µM. An outline of the steps:
as §2

Assay [18] deals with T2, D(4) dopamine receptor (Homo sapiens). In words: Partial agonist activity at D4R (unknown origin) expressed in human HEK293T cells assessed as Gi protein activation measured after 2.5 mins by BRET assay relative to control. The class given is functional, cell-based. An outline of the steps: as §1
For assay [19] the target is unchanged. In words: Partial agonist activity at D4R (unknown origin) expressed in human HEK293T cells assessed as G0 protein activation measured after 2.5 mins by BRET assay relative to control. Conditions: filed as partial agonist. The class given is functional, cell-based. An outline of the steps:
as §1

For assay [20], the target named is T1, D(4) dopamine receptor. In words: Partial agonist activity at D4R (unknown origin) expressed in human HEK293T cells assessed as G0 protein activation measured after 2.5 mins by BRET assay. The class given is functional, cell-based. Summed up: as §1
Assay [21] deals with T1, D(4) dopamine receptor. In words: Partial agonist activity at D4R (unknown origin) expressed in human HEK293T cells assessed as Gi protein activation measured after 2.5 mins by BRET assay. It counts as functional, cell-based. Summed up: as §1

Sequence of D(3) dopamine receptor (P35462 whole entry): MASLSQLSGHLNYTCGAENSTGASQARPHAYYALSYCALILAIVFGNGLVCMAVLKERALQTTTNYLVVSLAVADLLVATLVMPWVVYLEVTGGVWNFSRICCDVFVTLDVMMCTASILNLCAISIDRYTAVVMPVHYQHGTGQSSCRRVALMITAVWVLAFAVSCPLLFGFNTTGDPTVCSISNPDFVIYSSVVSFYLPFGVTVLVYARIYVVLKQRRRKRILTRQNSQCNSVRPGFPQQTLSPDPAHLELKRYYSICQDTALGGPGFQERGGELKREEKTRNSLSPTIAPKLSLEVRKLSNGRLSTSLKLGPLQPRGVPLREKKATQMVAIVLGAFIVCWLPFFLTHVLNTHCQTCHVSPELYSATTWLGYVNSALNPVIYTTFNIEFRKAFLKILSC
Sequence of D(2) dopamine receptor (P14416 whole entry): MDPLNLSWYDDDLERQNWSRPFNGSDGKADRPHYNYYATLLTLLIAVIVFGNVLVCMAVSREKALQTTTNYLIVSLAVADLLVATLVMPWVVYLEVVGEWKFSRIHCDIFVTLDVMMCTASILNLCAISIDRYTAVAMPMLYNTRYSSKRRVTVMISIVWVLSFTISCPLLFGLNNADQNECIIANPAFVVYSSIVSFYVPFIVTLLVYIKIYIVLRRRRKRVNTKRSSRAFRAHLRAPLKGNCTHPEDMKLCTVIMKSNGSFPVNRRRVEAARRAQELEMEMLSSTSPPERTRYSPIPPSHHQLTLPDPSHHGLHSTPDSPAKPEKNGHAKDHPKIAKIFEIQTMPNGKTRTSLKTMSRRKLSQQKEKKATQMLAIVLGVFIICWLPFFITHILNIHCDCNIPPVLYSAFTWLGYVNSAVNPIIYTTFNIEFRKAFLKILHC

Consider `O=C1CCc2ccccc2N1CCCN1CCN(c2cccc(Cl)c2)CC1`, for which the pKi on D(2) dopamine receptor was 6.12; at D(3) dopamine receptor it was 6.55; at D(4) dopamine receptor [2], 9.11; at D(4) dopamine receptor [4], 8.98. In addition, the figures for the Ratio Ki in assay [1] and in assay [3] were 724 and 269, respectively.
In the case of `O=C1CCc2ccccc2N1CCCN1CCN(c2ccc(Cl)cc2)CC1`, the Emax in [5] is 0%; in assay [11] it was 0%; in assay [14] it was -43.4%. Further, the pKi on D(2) dopamine receptor was 5.26; at D(3) dopamine receptor, 5.61; on D(4) dopamine receptor [2], 8.83; at D(4) dopamine receptor [4], 9.18. Besides, the pIC50 at D(4) dopamine receptor [6] was 6.42; at D(4) dopamine receptor [10], 6.60; on D(4) dopamine receptor [12], 4.98. Further, the outcome in the assay with GSC#83 [7], in the assay with T98G [9], in the assay with U-251 [13], with U-251 [15], in the assay on T98G [16] and with GSC#83 [17] was Active. Also, the pEC50 at D(4) dopamine receptor [8] is 7.29. The Ratio Ki in assay [1] is 8320; in [3], 3720.
Turning to `O=C1CCc2ccccc2N1CCCN1CCN(c2ccccc2Cl)CC1`, the pKi at D(2) dopamine receptor was 6.86; at D(3) dopamine receptor, 7.22; at D(4) dopamine receptor [2], 9.29; on D(4) dopamine receptor [4], 9.22. For the same molecule, the figures for the Ratio Ki in [1] and in [3] were 229 and 100, respectively.
With `O=C1CCc2ccccc2N1CCCN1CCN(c2ccccn2)CC1`, the results for the pKi on D(2) dopamine receptor, at D(3) dopamine receptor and on D(4) dopamine receptor [4] were 5.56, 5.59 and 8.65, respectively. Moreover, the outcome in the assay with GSC#83 [7], in the assay with T98G [9], in the assay on U-251 [13], in the assay with U-251 [15], in the assay on T98G [16] and with GSC#83 [17] was Active. For the same molecule, the Emax in assay [18] is 26.6%; in assay [19], 46.2%; in assay [14] it was 0%. The pIC50 on D(4) dopamine receptor [12] was 7.17. The pEC50 at D(4) dopamine receptor [20] was 8.07; at D(4) dopamine receptor [21], 7.91. For the same molecule, the figures for the Ratio Ki in [1] and in assay [3] were 1230 and 1150, respectively.
For the molecule `COc1ccc(N2CCN(CCCN3C(=O)CCc4ccccc43)CC2)cc1`, the Emax in assay [5], in assay [11] and in assay [14] was 0% each time. In addition, the figures for the pKi on D(2) dopamine receptor, on D(3) dopamine receptor and on D(4) dopamine receptor [4] were 4.68, 5.08 and 8.16, respectively. In addition, the pIC50 is 6.97 at D(4) dopamine receptor [6], 6.57 at D(4) dopamine receptor [10] and 6.41 at D(4) dopamine receptor [12]. In addition, the figures for the Ratio Ki in [1] and in [3] were 3020 and 1200, respectively.
In the case of `Cc1ccc(N2CCN(CCCN3C(=O)CCc4ccccc43)CC2)cc1`, the Emax in assay [5] was 0%; in assay [11] it was 0%; in assay [14], -30.2%. The pKi at D(2) dopamine receptor is 5.29; at D(3) dopamine receptor, 5.77; at D(4) dopamine receptor [4] it was 9.01. The pIC50 was 6.48 on D(4) dopamine receptor [6], 6.96 at D(4) dopamine receptor [10] and 5.91 at D(4) dopamine receptor [12]. Further, on D(4) dopamine receptor [8], the pEC50 is 7.79. Moreover, the Ratio Ki came out at 5250 in [1] and 1740 in [3].

As a reminder, the pKi is −log10 of the Ki, conventionally taken in molar units. By Emax is commonly meant the size of the effect at its maximum, as opposed to the concentration needed. By pIC50 is commonly meant −log10 of the IC50, conventionally taken in molar units. The term pEC50 denotes the negative decadic logarithm of the EC50, by convention in mol/L.
